The text below walks through data of ChEMBL document CHEMBL1151472, “In vitro interactions between tacrolimus and azoles against Candida albicans determined by different methods” (2008).

Structures are written as SMILES.

Common to all, as to assay type: functional
In assay [1] the test system is Candida albicans. In words: Antimicrobial activity against azole-resistant Candida albicans isolate CA10 assessed as growth at 1 ug/ml cotreated with 0.031 ug/ml calcineurin signaling inhibitor tacrolimus after 48 hrs by microdilution checkerboard technique relative to control. Also on record: scale not given: the % may be the effect or the level left. The method, boiled down:
(§1)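 Checkerboard microdilution in RPMI 1640 (pH 7.0, 2% dextrose, 0.165 M MOPS). Azole dilutions run along columns and FK506 along rows, at 4× final concentration. Final inoculum 2.5 × 10^3 CFU/ml from Sabouraud-subcultured cells. Incubated 35°C for 48 h; OD read at 492 nm. Background from microorganism-free plates subtracted. Growth % = well OD / drug-free well OD. Triplicate on different days, values averaged.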

Assay [2] concerns Candida albicans. In words: Antimicrobial activity against azole-resistant Candida albicans isolate CA10 assessed as growth at 2 ug/ml co-treated with 0.031 ug/ml calcineurin signaling inhibitor tacrolimus after 48 hrs by microdilution checkboard technique relative to control. Also noted: scale not given: the % may be the effect or the level left. In short, it runs like this:
as §1
(In general: Broth dilution looks for growth in wells or tubes with falling amounts of substance.)

The test system of assay [3] is Candida albicans. The assay can be described thus: Antimicrobial activity against azole-resistant Candida albicans isolate CA10 assessed as growth at 8 ug/ml cotreated with 0.063 ug/ml calcineurin signaling inhibitor tacrolimus after 48 hrs by microdilution checkerboard technique relative to control. Also on record: scale not given: the % may be the effect or the level left. The method, boiled down:
(§2)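 CA10 in RPMI 1640 with 2% dextrose and 0.165 M MOPS, pH 7.0. Checkerboard used twofold dilutions, with azole alone in row H and the drug-free growth control in well H1. Final inoculum was 2.5 × 10^3 CFU/ml, incubated 35°C for 48 h, with OD read at 492 nm. Growth % = background-subtracted well OD / drug-free well OD. Run in triplicate on different days.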

Assay [4] relates to Candida albicans. In words: Antimicrobial activity against azole-resistant Candida albicans isolate CA10 assessed as growth at 0.25 ug/ml co-treated with 0.031 ug/ml calcineurin signaling inhibitor tacrolimus after 48 hrs by microdilution checkboard technique relative to control. Also noted: scale not given: the % may be the effect or the level left. In short, it runs like this:
as §1

Assay [5] relates to Candida albicans. The assay can be described thus: Antimicrobial activity against azole-resistant Candida albicans isolate CA10 assessed as growth at 0.5 ug/ml co-treated with 0.031 ug/ml calcineurin signaling inhibitor tacrolimus after 48 hrs by microdilution checkboard technique relative to control. Also on record: scale not given: the % may be the effect or the level left. In short, it runs like this:
as §1

For assay [6], the system named is Candida albicans. In words: Antimicrobial activity against azole-resistant Candida albicans isolate CA10 assessed as growth at 32 ug/ml co-treated with 0.031 ug/ml calcineurin signaling inhibitor tacrolimus after 48 hrs by microdilution checkboard technique relative to control. Also on record: scale not given: the % may be the effect or the level left. In short, it runs like this:
as §1

Assay [7] concerns Candida albicans. The assay can be described thus: Antimicrobial activity against azole-resistant Candida albicans isolate CA10 assessed as growth at 4 ug/ml cotreated with 0.016 ug/ml calcineurin signaling inhibitor Tacrolimus after 48 hrs by microdilution checkboard technique relative to control. Also on record: scale not given: the % may be the effect or the level left. The method, boiled down:
as §2

Assay [8] deals with Candida albicans. The assay can be described thus: Antimicrobial activity against azole-resistant Candida albicans isolate CA10 assessed as growth at 0.5 ug/ml cotreated with 0.002 ug/ml calcineurin signaling inhibitor tacrolimus after 48 hrs by microdilution checkerboard technique relative to control. Also on record: scale not given: the % may be the effect or the level left. In short, it runs like this: (§3)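 Checkerboard microdilution in MOPS-buffered RPMI 1640 (pH 7.0, 2% dextrose). Final ranges: azole 0.125–128 μg/ml (FLC) or 0.008–8 μg/ml (ITR, VRC), tacrolimus 0.002–0.125 μg/ml; solvent 1% in single-drug wells. Inoculum 2.5 × 10^3 CFU/ml, 35°C, 48 h. Growth % = background-subtracted OD492 of each well / drug-free well. Triplicate on different days.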

Assay [9] relates to Candida albicans. In words: Antimicrobial activity against azole-resistant Candida albicans isolate CA10 assessed as growth at 1 ug/ml cotreated with 0.002 ug/ml calcineurin signaling inhibitor tacrolimus after 48 hrs by microdilution checkerboard technique relative to control. Also on record: scale not given: the % may be the effect or the level left. In short, it runs like this: as §3

In assay [10] the test system is Candida albicans. The assay can be described thus: Antimicrobial activity against azole-resistant Candida albicans isolate CA10 assessed as growth at 0.125 ug/ml after 48 hrs by microdilution checkerboard technique relative to control. The method, boiled down: as §3
In assay [11] the test system is Candida albicans. The assay can be described thus: Antimicrobial activity against azole-resistant Candida albicans isolate CA10 assessed as growth at 0.25 ug/ml co-treated with 0.008 ug/ml calcineurin signaling inhibitor tacrolimus after 48 hrs by microdilution checkboard technique relative to control. Also noted: scale not given: the % may be the effect or the level left. The method, boiled down:
as §1

Assay [12] deals with Candida albicans. The assay can be described thus: Antimicrobial activity against azole-resistant Candida albicans isolate CA10 assessed as growth at 128 ug/ml cotreated with 0.008 ug/ml calcineurin signaling inhibitor Tacrolimus after 48 hrs by microdilution checkboard technique relative to control. Also on record: scale not given: the % may be the effect or the level left. The method, boiled down: as §3

Assay [13] has as its system Candida albicans. In words: Antimicrobial activity against azole-resistant Candida albicans isolate CA10 assessed as growth at 0.5 ug/ml cotreated with 0.004 ug/ml calcineurin signaling inhibitor tacrolimus after 48 hrs by microdilution checkerboard technique relative to control. Also on record: scale not given: the % may be the effect or the level left. The method, boiled down: as §3

Assay [14] deals with Candida albicans. The assay can be described thus: Antimicrobial activity against azole-resistant Candida albicans isolate CA10 assessed as growth at 1 ug/ml cotreated with 0.004 ug/ml calcineurin signaling inhibitor Tacrolimus after 48 hrs by microdilution checkboard technique relative to control. Also noted: scale not given: the % may be the effect or the level left. In short, it runs like this: as §3

Assay [15] concerns Candida albicans. The assay can be described thus: Antimicrobial activity against azole-resistant Candida albicans isolate CA10 assessed as growth at 8 ug/ml after 48 hrs by microdilution checkerboard technique relative to control. In short, it runs like this:
as §2

In assay [16] the test system is Candida albicans. The assay can be described thus: Antimicrobial activity against azole-resistant Candida albicans isolate CA10 assessed as growth at 64 ug/ml after 48 hrs by microdilution checkerboard technique relative to control. The method, boiled down:
as §2

In assay [17] the test system is Candida albicans. The assay can be described thus: Antimicrobial activity against azole-resistant Candida albicans isolate CA10 assessed as growth at 0.063 ug/ml after 48 hrs by microdilution checkerboard technique relative to control. In short, it runs like this:
as §3

The test system of assay [18] is Candida albicans. The assay can be described thus: Antimicrobial activity against azole-susceptible Candida albicans isolate CA5 co-treated with calcineurin signaling inhibitor tacrolimus after 48 hrs by microdilution checkerboard technique. Particulars: isolate CA5, 48 h. In short, it runs like this: (§4)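 Checkerboard microdilution in MOPS-buffered RPMI 1640 (pH 7.0, 2% dextrose) with 2.5 × 10^3 CFU/ml for 48 h at 35°C. Final FK506 was 0.002–0.125 μg/ml. Azole finals were FLC 0.125–128 μg/ml, and ITR and VRC 0.008–8 μg/ml. MIC80 is an 80% OD492 decrease vs drug-free control. Interaction was scored by FICI (synergy ≤0.5, antagonism >4) and by ΔE from triplicates.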

In assay [19] the test system is Candida albicans. The assay can be described thus: Antimicrobial activity against azole-susceptible Candida albicans isolate CA129 co-treated with calcineurin signaling inhibitor tacrolimus after 48 hrs by microdilution checkerboard technique. Particulars: isolate CA129, 48 h. In short, it runs like this:
as §4

Assay [20] has as its system Candida albicans. The assay can be described thus: Antimicrobial activity against azole-resistant Candida albicans isolate CA16 cotreated with calcineurin signaling inhibitor Tacrolimus after 48 hrs by microdilution checkerboard technique. The note with it: isolate CA16, 48 h. The method, boiled down:
as §4

Assay [21] concerns Candida albicans. In words: Antimicrobial activity against azole-resistant Candida albicans isolate CA135 cotreated with calcineurin signaling inhibitor Tacrolimus after 48 hrs by microdilution checkerboard technique. The note with it: isolate CA135, 48 h. In short, it runs like this:
as §4

In assay [22] the test system is Candida albicans. The assay can be described thus: Antimicrobial activity against azole-resistant Candida albicans isolate CA10 assessed as growth at 1 ug/ml co-treated with 0.125 ug/ml calcineurin signaling inhibitor tacrolimus after 48 hrs by microdilution checkboard technique relative to control. Also on record: scale not given: the % may be the effect or the level left. The method, boiled down:
as §3

Assay [23] concerns Candida albicans. In words: Antimicrobial activity against azole-resistant Candida albicans isolate CA10 assessed as growth at 32 ug/ml co-treated with 0.125 ug/ml calcineurin signaling inhibitor tacrolimus after 48 hrs by microdilution checkboard technique relative to control. Also on record: scale not given: the % may be the effect or the level left. In short, it runs like this:
as §2

Assay [24] deals with Candida albicans. The assay can be described thus: Antimicrobial activity against azole-resistant Candida albicans isolate CA10 assessed as growth at 64 ug/ml co-treated with 0.125 ug/ml calcineurin signaling inhibitor tacrolimus after 48 hrs by microdilution checkboard technique relative to control. Also on record: scale not given: the % may be the effect or the level left. In short, it runs like this:
as §2

What is called MIC is the lowest concentration that inhibits growth of the organism.

In the case of `OC(Cn1cncn1)(Cn1cncn1)c1ccc(F)cc1F` [FLUCONAZOLE], the Activity in assay [1] is given as 17%; in [2], 12%; in assay [3], 12%; in assay [4] it was 23%; in assay [5], 19%; in assay [6], 16%. The Activity in assay [7] came out at 18%; in assay [8], 55%; in [9], 50%; in [10], 75%; in assay [11] it was 39%; in assay [12] it was 39%. The Activity in [13] stood at 38%; in assay [14], 29%; in assay [15], 55%; in assay [16], 48%; in [17], 93%; in assay [22], 3%. Further, the Activity in assay [23] and in assay [24] was 0% in each case. The MIC in [18] was 0.25 µg/mL; in [19], 0.25 µg/mL; in [20], 0.5 µg/mL; in assay [21] it was 0.25 µg/mL.
